Assay results as given in the RNAGym collection of RNA variant scans (doi:10.1126/science.aae0568).
This sample holds only a part of the variants without activity.

B1: tRNA (parent)
chain: GUUCCGUUGGCGUAAUGGUAACGCGUCUCCCUCCUAAGGAGAAGACUGCGGGUUCGAGUCCCGUACGGAACG

Variants of: B1
Assay: yeast fitness relative to wild type (ratio to wild type); higher = fitter; tRNA-Arg(CCU), competitive growth, 37 C, YPD
Summary of the method: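 Gene amplicons from the start population and from each of six end populations were read by 100-nucleotide paired-end sequencing. Those end populations came from pooled Saccharomyces cerevisiae strains carrying tRNA-Arg(CCU) gene variants at the native locus, competed in YPD at 37°C for 24 hours. Fitness relative to wild type was worked out from changes in genotype frequencies. Genotypes needed ≥ 100 starting reads, and estimates < 0.5 were set to 0.5.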

| Variant | yeast fitness |
| --- | --- |
| GUUCCGUUGGCGUAAUGGUAACGCGUCUCCCUCCUAAGGCGUAGACUGCGGGUUCAAGUCCCGUAGGGAACG | ≤ 0.5 |
| GUUCCGUUGGCGUAAUGGUAACGCGUCUCCCUCCUAAGCAGAAGACCGCGGGUUCGAGUCCCGUACGGAACG | 0.822 |
| GUUCCGUUGGCGUAAUGGUAACGCGUCUCCCUCCUAAGCAGAAGACUGCCGGUUCGAGUCCCGUACGGAACG | 0.575 |
| GUUCCGUUGGCGUAAUGGUAACGCGUCUCCCUCCUAAGCAGAAGACUGCAGGUUCGAGUCCCGUACGGAACG | 0.752 |
| GUUCCGUUGGCGUAAUGGUAACGCGUCUCCCUCCUAAGCAGAAGACUGCGGGUUCGAGUCCCGUACAGAGCG | 0.648 |
| GUUCCGUUGGCGUAAUGGUAACGCGUCUCCCUCCUAAGCAGAACACUGCGGGUUCGAGUCCCGUCCGGAACG | ≤ 0.5 |
| GUUCCGUUGGCGUAAUGGUAACGCGUCUCCCUCCUAAGCAGAAGACUGGGGGUUCGAGUCCCGUACGGAACG | 0.59 |
| GUUCCGUUGGCGUAAUGGUAACGCGUCUCCCUCCUAAGCAGAAGACUGUGGGUUCGAGUCCCGUACGGAACG | 0.827 |
| GUUCCGUUGGCGUAAUGGUAACGCGUCUCCCUCCUAAGGCGGAGACUGCGGGUUCGAGUCCCGUACGGAACG | 0.886 |
| GUUCCGUUGGCGUAAUGGUAACGCGUCUCCCUCCUAAGCAGAAGAUUGCGGGUUCGAGUCCUGUAGGGAACG | ≤ 0.5 |
| GUUCCGUUGGCGUAAUGGUAACGCGUCUCCCUCCUAAGCAGAAGACUGCGGGUUCGAGUGCCGUACGGAUCG | 0.524 |
| GUUCCGUUGGCGUAAUGGUAACGCGUCUCCCUCCUAAGCAGAGGACUGCGGGAUCGAGUCCAGUACGCAACG | ≤ 0.5 |
| GUUCCGUUGGCGUAAUGGUAACGCGUCUCCCUCCUAAGUAGAAGACUGCGGGUUCGAGUCCCGUAUGGAACG | 0.854 |
| GUUCCGUUGGCGUAAUGGUAACGCGUCUCCCUCCUAAGCAGAAGACUGCGGGUUCGAGUCCGGUACGGAACG | 0.607 |
| GUUCCGUUGGCGUAAUGGUAACGCGUCUCCCUCCUAAGCAGAAGAAUGCGGGUUCGAGUCCCGUACGGCACG | 0.53 |
| GUUCCGUUGGCGUAAUGGUAACGCGUCUCCCUCCUAAGGCGAAGCCUGCGGGUUCGAGUCCUGUACGGAACG | ≤ 0.5 |
| GUUCCGUUGGCGUAAUGGUAACGCGUCUCCCUCCUAAGCAGAACAUUGCGGGUUCGAGUCCCGUACGGAACG | 0.588 |
| GUUCCGUUGGCGUAAUGGUAACGCGUCUCCCUCCUAAGCAGAAGACUGCGGGUUCGAGUCCUCUACGGAACG | ≤ 0.5 |
| GUUCCGUUGGCGUAAUGGUAACGCGUCUCCCUCCUAAGCAGAAGACUGCGGGGUCGAGUCCCGUACGGAACG | 0.578 |
| GUUCCGUUGGCGUAAUGGUAACGCGUCUCCCUCCUAAGCAGAAGACUGCGGGUUCGAGUUCCGUACGGAACG | 0.656 |
| GUUCCGUUGGCGUAAUGGUAACGCGUCUCCCUCCUAAGCAGAAGACUGCGGGUUCGAGUACCGUACGGAACG | 0.587 |
| GUUCCGUUGGCGUAAUGGUAACGCGUCUCCCUCCUAAGCAGAAGACUGCGGGUUCGAGUGCCGUACGGAACG | 0.619 |
| GUUCCGUUGGCGUAAUGGUAACGCGUCUCCCUCCUAAGCAGAAGACUGCGGGUUCGAGUCCCGUACCGAACG | 0.742 |
| GUUCCGUUGGCGUAAUGGUAACGCGUCUCCCUCCUAAGCAGAAGACUGCGAGUUCGAGUCCCGUACGGAACG | 0.739 |
| GUUCCGUUGGCGUAAUGGUAACGCGUCUCCCUCCUAAGGCGAAGCCUGCGGGUUCGAGUCCCGUACGGAUCG | ≤ 0.5 |

| Variant | yeast fitness |
| --- | --- |
| GUUCCGUUGGCGUAAUGGUAACGCGUCUCCCUCCUAAGUAGAAGACUGAGGGUUCGACUCCCGUACGGAACG | 0.646 |
| GUUCCGUUGGCGUAAUGGUAACGCGUCUCCCUCCUAAGCAGAAGACUGCGGGUUCGAGUCCCGUGCGGAACG | 0.754 |
| GUUCCGUUGGCGUAAUGGUAACGCGUCUCCCUCCUAAGCAGAAGAGUGCGGGUUCGAGUCCCGUACGGAACG | 0.875 |
| GUUCCGUUGGCGUAAUGGUAACGCGUCUCCCUCCUAAGCAGAAGAAUGCGGGUUCGAGUCCGGUACGGAACG | ≤ 0.5 |
| GUUCCGUUGGCGUAAUGGUAACGCGUCUCCCUCCUAAGCAGAAGACUGCGGGUUCGCGUCACGCACGGAACG | ≤ 0.5 |
| GUUCCGUUGGCGUAAUGGUAACGCGUCUCCCUCCUAAGCAGAAGACUGCGGCUUCGAGUCCCGUACGGAACG | 0.635 |
| GUUCCGUUGGCGUAAUGGUAACGCGUCUCCCUCCUAAGGCGUAGACUGGGGGUUCGAGUCCCGUAGGGAACG | 0.612 |
| GUUCCGUUGGCGUAAUGGUAACGCGUCUCCCUCCUAAGCAGAAGACUGCGGGUUCGAGUUCCGUACGGCACG | 0.565 |
| GUUCCGUUGGCGUAAUGGUAACGCGUCUCCCUCCUAAGGCGUAGACUGUCGGUUCGAGUCCCGUAUGGAACG | 0.565 |
| GUUCCGUUGGCGUAAUGGUAACGCGUCUCCCUCCUAAGGCGCAGACUGCGGGUUCGAGUCCCGUACGGAUCG | 0.549 |
| GUUCCGUUGGCGUAAUGGUAACGCGUCUCCCUCCUAAGGCGCAGACUGCGGGAUCGAGUCCCGUACGGAACG | ≤ 0.5 |
| GUUCCGUUGGCGUAAUGGUAACGCGUCUCCCUCCUAAGCAGAACACUGCAGGUUCGAGUCCCGUACGGAACG | 0.566 |
| GUUCCGUUGGCGUAAUGGUAACGCGUCUCCCUCCUAAGCAGAAGACUGCGCGUUCGAGUCCCGUGCGGAACG | ≤ 0.5 |
| GUUCCGUUGGCGUAAUGGUAACGCGUCUCCCUCCUAAGCAGAAGACUGCGGGUUCGAGUCUCGUACGGAACG | 0.751 |
| GUUCCGUUGGCGUAAUGGUAACGCGUCUCCCUCCUAAGGCGAGGACUGCGGGUUCGAGUCCCGUACGGAACG | 0.741 |
| GUUCCGUUGGCGUAAUGGUAACGCGUCUCCCUCCUAAGGCGAUGACUGCGGGUUCGAGUCCCGUACGGAACG | 0.986 |
| GUUCCGUUGGCGUAAUGGUAACGCGUCUCCCUCCUAAGCAGAAGACUGCAGGUUCGAGUCCCGAACGGAACG | ≤ 0.5 |
| GUUCCGUUGGCGUAAUGGUAACGCGUCUCCCUCCUAAGCAGAACACUGCGGCUUCAAGUCCCGUACGGAACG | ≤ 0.5 |
| GUUCCGUUGGCGUAAUGGUAACGCGUCUCCCUCCUAAGCAGAUGACUGCGGGUUCGACUCCCGUACGGAACG | 0.57 |
| GUUCCGUUGGCGUAAUGGUAACGCGUCUCCCUCCUAAGGCGAUGACUGCGGGUUCGAGUUCCGUACGGAACG | 0.588 |
| GUUCCGUUGGCGUAAUGGUAACGCGUCUCCCUCCUAAGCAGAAGACUGCGGGUGCGAGUCCCGUGCGGAACG | ≤ 0.5 |
| GUUCCGUUGGCGUAAUGGUAACGCGUCUCCCUCCUAAGCAGAAGACUGCGGGUUGGAGUCCCGUACGGAACG | ≤ 0.5 |
| GUUCCGUUGGCGUAAUGGUAACGCGUCUCCCUCCUAAGCAGAAGACUCCGGCUUCGAGUCCCGUACGGAACG | ≤ 0.5 |
| GUUCCGUUGGCGUAAUGGUAACGCGUCUCCCUCCUAAGCAAAAGACUGCGGGUUCGAGUGUGGUUCGGAACG | 0.547 |
| GUUCCGUUGGCGUAAUGGUAACGCGUCUCCCUCCUAAGCAGAGGACUCAAGGUUCGAGUCCCGUACGGAACG | ≤ 0.5 |

| Variant | yeast fitness |
| --- | --- |
| GUUCCGUUGGCGUAAUGGUAACGCGUCUCCCUCCUAAGCAGAGCUCUGGGGGUUCGAGUCCCGUACGGAACG | 0.563 |
| GUUCCGUUGGCGUAAUGGUAACGCGUCUCCCUCCUAAGCAGACGACUGCGGGUUCAAGUGCCGUACGGAACG | ≤ 0.5 |
| GUUCCGUUGGCGUAAUGGUAACGCGUCUCCCUCCUAAGCAGAACACUGCGGGUUCGAGUCCCGUACGGAACG | 0.749 |
| GUUCCGUUGGCGUAAUGGUAACGCGUCUCCCUCCUAAGGCGGGGACUGAGGAUUCGAGUCCCGUACGGAACG | ≤ 0.5 |
| GUUCCGUUGGCGUAAUGGUAACGCGUCUCCCUCCUAAGCAGAAGACUGCGGGUUCGAGUCCCGCACGGAACG | 0.959 |
| GUUCCGUUGGCGUAAUGGUAACGCGUCUCCCUCCUAAGCAGAACAUUGCGGGUUCGAGUCCCGUACGGAUCG | ≤ 0.5 |
| GUUCCGUUGGCGUAAUGGUAACGCGUCUCCCUCCUAAGCAGAAGACUGCGGGUUCGAGUCCCAUACGGAACG | 0.7 |
| GUUCCGUUGGCGUAAUGGUAACGCGUCUCCCUCCUAAGCAGAACACUGCGGGUUCCAGUCCCGUACGGAACG | ≤ 0.5 |
| GUUCCGUUGGCGUAAUGGUAACGCGUCUCCCUCCUAAGGCGCAGACUGCGGGUUCAAGUCCCGUACAGAACG | ≤ 0.5 |
| GUUCCGUUGGCGUAAUGGUAACGCGUCUCCCUCCUAAGCAGAAGACUGCGGGUUCGAGUCCAGAACGGAACG | ≤ 0.5 |
| GUUCCGUUGGCGUAAUGGUAACGCGUCUCCCUCCUAAGCAGAAGACUGCGGGUUCGAGUCCCGUACGGUACG | 0.826 |
| GUUCCGUUGGCGUAAUGGUAACGCGUCUCCCUCCUAAGCAGAAGACUGCGGGUUCGAGUCCCGUACGGCACG | 0.834 |
| GUUCCGUUGGCGUAAUGGUAACGCGUCUCCCUCCUAAGCAGAAGACUGCGGGUGCGAGUCCCGUACGGACCG | 0.564 |
| GUUCCGUUGGCGUAAUGGUAACGCGUCUCCCUCCUAAGGCGGAGACUGCGGGUUCCAGUCCCGUACGGAACG | 0.588 |
| GUUCCGUUGGCGUAAUGGUAACGCGUCUCCCUCCUAAGUAGAAGACUGCGGAUUCGAGUCCCGUACGGAACG | 0.779 |
| GUUCCGUUGGCGUAAUGGUAACGCGUCUCCCUCCUAAGCAGAGGACUGCGGGUUCGAGUCCCGUACGGAACG | 0.684 |
| GUUCCGUUGGCGUAAUGGUAACGCGUCUCCCUCCUAAGCAGAUGACUGCGGGUUCGAGUCCCGUACGGAACG | 0.934 |
| GUUCCGUUGGCGUAAUGGUAACGCGUCUCCCUCCUAAGCAGAAGACUGCGGGUUCGAGUCCCGUGCGGAUCG | ≤ 0.5 |
| GUUCCGUUGGCGUAAUGGUAACGCGUCUCCCUCCUAAGCAGAAGACUGCAGGUUCGAGCCCCGUACGGAACG | ≤ 0.5 |
| GUUCCGUUGGCGUAAUGGUAACGCGUCUCCCUCCUAAGCAGAAGACUGCGGGAUCGAGUCCAGUACGCAACG | ≤ 0.5 |
| GUUCCGUUGGCGUAAUGGUAACGCGUCUCCCUCCUAAGGCGAUGACUGCGGGUUCGAGUCACGUACGGAACG | 0.611 |
| GUUCCGUUGGCGUAAUGGUAACGCGUCUCCCUCCUAAGCAGAAGAUUGUGGGUUCAAGUCCCGUACGCAACG | 0.54 |
| GUUCCGUUGGCGUAAUGGUAACGCGUCUCCCUCCUAAGCAGAAGACUGCGGGUUCGCGUCCCGUACGGAUCG | ≤ 0.5 |
| GUUCCGUUGGCGUAAUGGUAACGCGUCUCCCUCCUAAGCAGAAGACUGCGGGUUCGCGUCCCGUACGGAACG | ≤ 0.5 |
| GUUCCGUUGGCGUAAUGGUAACGCGUCUCCCUCCUAAGCAGAUGACUGCGGGUUCGAGUCCCGUACGGAUCG | 0.691 |
